The test system of data set [1] is Aspergillus pseudoglaucus. Nature of the data set: Antimicrobial activity against Eurotium repens at 50 ug/disk by agar diffusion assay. The class given is functional, organism-based. The essentials:
(§1)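 Agar diffusion assay with discs loaded at 50 µg/disk, run against the bacteria, fungi and the green microalga Chlorella fusca.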

Data set [2] relates to Radical scavenging activity. Kind of data set: Antioxidant activity assessed as DPPH radical scavenging activity at 230 uM after 30 mins. The data set is classed as functional. The essentials:
(§2)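 Samples in EtOH (100 µL) mixed with 25 µL of 1 mM DPPH in EtOH plus 75 µL EtOH, then shaken briefly. Kept 30 min at room temperature in the dark. Absorbance read at 517 nm. % scavenging calculated against control, with blank and sample-blank corrections.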

Data set [3] is described as follows: Antioxidant activity assessed as inhibition of FeSO4-induced lipid peroxidation at 82 uM by TBARS assay. The class given is functional. Put shortly:
(§3)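 Linolenic acid methyl ester oxidized under FeSO4 catalysis in 50 mM phosphate buffer pH 7.2 at 50 °C. BHT in ethanol added to stop further oxidation. TBARS developed with trichloroacetic and thiobarbituric acid, 60 °C for 30 min. Read A532 minus A600 background. % inhibition calculated versus uninhibited control, with blank and sample-blank corrections.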

A further data set relates to Microbotryum violaceum. Nature of the data set: Antimicrobial activity against Microbotryum violaceum at 50 ug/disk by agar diffusion assay. The data set is classed as functional, organism-based. Put shortly: as §1
In a further data set the test system is Escherichia coli. Nature of the data set: Antimicrobial activity against Escherichia coli at 50 ug/disk by agar diffusion assay. The data set is classed as functional, organism-based. Put shortly: as §1
Data set [4] deals with Radical scavenging activity. Nature of the data set: Antioxidant activity assessed as DPPH radical scavenging activity at 6 uM after 30 mins. The data set is classed as functional. Put shortly:
as §2

For another data set, the system named is Mycotypha microspora. Kind of data set: Antimicrobial activity against Mycotypha microspora at 50 ug/disk by agar diffusion assay. The data set is classed as functional, organism-based. Put shortly: as §1
Data set [5] is described as follows: Antioxidant activity assessed as inhibition of FeSO4-induced lipid peroxidation at 8 uM by TBARS assay. The data set is classed as functional. Put shortly:
as §3

The nature of data set [6]: Antioxidant activity assessed as inhibition of FeSO4-induced lipid peroxidation at 33 uM by TBARS assay. The class given is functional. The essentials: as §3
Data set [7] in a line: Antioxidant activity assessed as inhibition of FeSO4-induced lipid peroxidation at 16 uM by TBARS assay. The data set is classed as functional. The essentials: as §3
The nature of data set [8]: Antioxidant activity assessed as inhibition of FeSO4-induced lipid peroxidation at 164 uM by TBARS assay. The class given is functional. Put shortly:
as §3

The test system of a further data set is [Chlorella] fusca. Kind of data set: Antimicrobial activity against 'Chlorella' fusca at 50 ug/disk by agar diffusion assay. The data set is classed as functional, organism-based. To be noted: Scenedesmus fuscus. The essentials:
as §1

Data set [9] deals with Radical scavenging activity. Kind of data set: Antioxidant activity assessed as DPPH radical scavenging activity at 12 uM after 30 mins. The data set is classed as functional. The essentials: as §2
The test system of data set [10] is Radical scavenging activity. Nature of the data set: Antioxidant activity assessed as DPPH radical scavenging activity at 23 uM after 30 mins. The class given is functional. Put shortly: as §2
For the next data set, the system named is Priestia megaterium. Kind of data set: Antimicrobial activity against Bacillus megaterium at 50 ug/disk by agar diffusion assay. The data set is classed as functional, organism-based. The essentials: as §1
Data set [11] concerns Radical scavenging activity. Kind of data set: Antioxidant activity assessed as DPPH radical scavenging activity at 58 uM after 30 mins. The class given is functional. Put shortly:
as §2

Data set [12] relates to Radical scavenging activity. Kind of data set: Antioxidant activity assessed as DPPH radical scavenging activity at 115 uM after 30 mins. The class given is functional. The essentials: as §2
The nature of data set [13]: ABTS radical scavenging activity assessed as trolox equivalents by TEAC assay. The data set is classed as physicochemical. The essentials: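 ABTS radical cation made by passing ABTS in PBS through manganese dioxide, then filtered (0.2 µm). Diluted in 5 mM PBS pH 7.4 to A734 0.700 and preincubated 2 h at room temperature. 1 mL radical mixed with 200 µL ethanolic sample, vortexed 30 s, centrifuged. A734 of lower phase read exactly 2 min after mixing. PBS and ethanol blanks included. Trolox standards used; value is mM Trolox equivalent to 1.0 mM compound.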

Data set [14] is described as follows: Superoxide radical scavenging activity assessed as trolox equivalents by photochemiluminescence assay. The essentials: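 Photochemiluminescence with luminol acting as photosensitizer and detection reagent, generating superoxide. Mix of 2.29 mL reagent 1 (solvent/diluent), 200 µL buffer reagent, 25 µL photosensitizer and 10 µL sample in ethanol or Trolox standard in water. Antioxidant capacity taken from the integral under the curve and expressed as Trolox equivalents.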

The source made the active and inactive calls. No cut-off for these calls is given here.

With `CC(C)=CCC/C(C)=C/C(=O)C/C(C)=C/Cc1cc(O)cc(C)c1O`, the outcome (in data set [1]; with Microbotryum violaceum; with Escherichia coli; with Mycotypha microspora; in [Chlorella] fusca; with Priestia megaterium) was inactive. Moreover, the Activity in data set [2] stood at 94.1%; in data set [4] it was 2.6%; in data set [9], 3.7%; in data set [10], 11.2%; in [11], 29.8%; in [12], 59.1%. The inhibition in data set [3] was determined as 43.1%; in data set [5], 9.2%; in data set [6], 22.2%; in data set [7], 19.8%; in data set [8], 66.8%.

As for `CC(C)=CCC/C(C)=C/CC/C(C)=C/C(=O)C/C(C)=C/Cc1cc(O)cc(C)c1O`, the outcome (in data set [1]; in the data set on Microbotryum violaceum; in the data set with Escherichia coli; with Mycotypha microspora; in [Chlorella] fusca; with Priestia megaterium) was inactive. For the same compound, the Activity in [2] was 94.4%; in data set [4] it was 6%; in data set [9], 8.6%; in data set [10], 24.4%; in data set [11] it was 67.4%; in data set [12], 95%. The inhibition was 61.7% in data set [3]; 13.3% in data set [5]; 24.3% in [6]; 17% in data set [7]; 70.8% in [8].

`CC1=CC(=O)C=C(C/C=C(\C)CC(=O)/C=C(/C)CC/C=C(\C)Cc2cc(C)co2)C1=O`: the result (in [1]; with Microbotryum violaceum; with Escherichia coli; in the data set with Mycotypha microspora; in data set [Chlorella] fusca; in the data set with Priestia megaterium) was inactive. Besides, the Activity in [13] turned out to be 0.3 mmol/L; in data set [2] it was 38.6%; in data set [4] it was 1.1%; in data set [14] it was 1.41 mmol/L; in data set [9], 1.8%; in [10], 5.5%. Further, the Activity in data set [11] was determined as 12.2%; in [12] it was 22.8%. Besides, the inhibition in data set [3] is 38.7%; in [5] it was 11.1%; in data set [6], 24.4%; in data set [7], 16.1%; in [8] it was 54.4%.

Consider `CC(C)=CCC/C(C)=C/CC/C(C)=C\C(=O)C/C(C)=C/Cc1cc(O)cc(C)c1O`, for which the result (in [1]; in the data set on Microbotryum violaceum; in the data set on Escherichia coli; in the data set with Mycotypha microspora; in [Chlorella] fusca; in the data set on Priestia megaterium) was inactive. The Activity in data set [13] was found to be 0.14 mmol/L; in data set [2] it was 95.4%; in data set [4], 6.9%; in data set [14] it was 1.35 mmol/L; in data set [9], 11.8%; in [10], 25.5%. For the same compound, the Activity in data set [11] came out at 67.2%; in data set [12] it was 95.4%. Further, the inhibition stood at 66.8% in data set [3]; 10.7% in data set [5]; 28.6% in data set [6]; 12.1% in data set [7]; 71.8% in data set [8].

With `CC(C)=CCC/C(C)=C\C(=O)C/C(C)=C/Cc1cc(O)cc(C)c1O`, the Activity was determined as 92.5% in data set [2]; 2.6% in data set [4]; 5.9% in data set [9]; 17.7% in data set [10]; 50.2% in data set [11]; 92.1% in data set [12]. The inhibition in data set [3] came out at 52.9%; in data set [5], 13.2%; in [6] it was 28.8%; in data set [7] it was 19.9%; in [8] it was 66.5%.

For `CC(C)=CC(O)C/C(C)=C/CC/C(C)=C/C(=O)C/C(C)=C/Cc1cc(O)cc(C)c1O` (stereo unspecified), the result (in data set [1]; with Microbotryum violaceum; in the data set with Escherichia coli; in the data set on Mycotypha microspora; in data set [Chlorella] fusca; in the data set on Priestia megaterium) was inactive. Further, the Activity amounted to 96.1% in data set [2]; 4.6% in [4]; 7.4% in data set [9]; 18.1% in [10]; 49.2% in [11]; 93.2% in data set [12]. The inhibition in data set [3] stood at 55.4%; in data set [5] it was 7.8%; in data set [6], 17.6%; in data set [7], 11.7%; in [8], 68.9%.

On to `CC1=CC(=O)C=C(C/C=C(\C)CC(=O)/C=C(\C)CC/C=C(\C)Cc2cc(C)co2)C1=O`, for which the Activity in [2] was 29%; in [4] it was 1%; in data set [9], 2.2%; in data set [10], 2.9%; in [11], 8.1%; in data set [12], 16%. Further, the inhibition came to 31.4% in [3]; 7.6% in [5]; 20.2% in data set [6]; 14.2% in data set [7]; 43.3% in data set [8].

`CC(C)=CC(O)C/C(C)=C/CC/C(C)=C\C(=O)C/C(C)=C/Cc1cc(O)cc(C)c1O` (stereo unspecified): the outcome (in data set [1]; in the data set on Microbotryum violaceum; with Escherichia coli; in the data set with Mycotypha microspora; in data set [Chlorella] fusca; in the data set with Priestia megaterium) was inactive. Further, the Activity in [2] stood at 95.5%; in data set [4], 5.8%; in data set [9] it was 9.7%; in data set [10], 17.1%; in data set [11], 55.2%; in data set [12], 95.5%. Also, the inhibition is 60.4% in data set [3]; 4.9% in data set [5]; 19.2% in [6]; 10.4% in [7]; 70.3% in data set [8].

As for `Cc1cc(C(C)(C)C)c(O)c(C(C)(C)C)c1`, the Activity in data set [2] stood at 35.6%; in data set [4] it was 1.2%; in data set [9] it was 2.9%; in data set [10], 5.6%; in data set [11] it was 11.8%; in [12], 22%. The inhibition in data set [3] amounted to 63.3%; in [5] it was 23.1%; in [6], 49.1%; in [7] it was 35.4%; in data set [8], 69.3%.

Turning to `CC(C)=CC(=O)C/C(C)=C/CC/C(C)=C/C(=O)C/C(C)=C/Cc1cc(O)cc(C)c1O`, the outcome (in [1]; in the data set on Microbotryum violaceum; in the data set on Escherichia coli; in the data set with Mycotypha microspora; in data set [Chlorella] fusca; in the data set on Priestia megaterium) was inactive. In addition, the Activity is 0.37 mmol/L in data set [13]; 95.5% in data set [2]; 7.6% in [4]; 1.39 mmol/L in data set [14]; 14.3% in data set [9]; 29.1% in [10]. Also, the Activity was 80.8% in data set [11] and 95.7% in data set [12]. Also, the inhibition in data set [3] worked out at 70.1%; in [5], 13.6%; in [6], 39.9%; in [7], 20.3%; in data set [8], 72.2%.

As to `Cc1c(C)c2c(c(C)c1O)CC[C@@](C)(CCC[C@H](C)CCC[C@H](C)CCCC(C)C)O2` [ALPHA-TOCOPHEROL], the Activity amounted to 0.63 mmol/L in data set [13]; 95.2% in data set [2]; 8.2% in [4]; 1.26 mmol/L in [14]; 16.3% in data set [9]; 33.9% in [10]. Also, the Activity in data set [11] was determined as 88.1%; in data set [12] it was 94.9%. In addition, the inhibition in data set [3] amounted to 71.2%; in data set [5] it was 13.1%; in data set [6] it was 67.6%; in [7], 32.1%; in data set [8] it was 72.7%.

The values are drawn from ChEMBL document CHEMBL1146554, “Antioxidative meroterpenoids from the brown alga Cystoseira crinita” (J Nat Prod, 2003).
